Sampled rows, rich in hits. Any-hit rate of the full collection: about 2.2%.
FGF22 binding: FGF22 (human) thermal shift binding. Q9HCT0. recombinant FGF22 thermal shift, SYPRO orange fluorescence; percent of sucrose octasulfate shift, DMSO zero. activity (Tm shift, normalised), % at 9.99 µM. actives 1.5% (n = 340,000). AID 651658;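 active = mean Tm shift, scaled 0 neutral to 100 positive control, at about 1.3% or above, every replicate too, limit read from the data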
Target sequence (Q9HCT0 whole entry, looked up): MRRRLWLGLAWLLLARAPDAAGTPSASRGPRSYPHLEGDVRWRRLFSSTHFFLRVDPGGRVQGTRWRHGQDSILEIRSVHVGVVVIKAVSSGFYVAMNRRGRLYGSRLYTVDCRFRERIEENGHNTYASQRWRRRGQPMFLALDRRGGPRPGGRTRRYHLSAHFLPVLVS
Jurkat NFkB inh: inhibitors of the PMA/ionomycin-induced NF-kB reporter in Jurkat cells | inhibition, % at 4 µM | PMA/ionomycin-induced NF-kB luciferase reporter, luminescence | actives 0.53% (n = 330,000); in the data active = inhibition above about 50%
NR2E3 ag-1: activates human NR2E3 receptor; CHO-S Gal4-NCOR/VP16-NR2E3 two-hybrid, luciferase; inhibition of corepressor binding, % at 3.98 µM; actives 0.35% (n = 360,000); AID 602229;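 active = inhibition above the mean of all tested compounds plus 3 SD, cut at about 70% in these data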;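 note: 0% = DMSO with NR2E3 transfected cells and 100% = cells lacking NR2E3 construct; higher means lower luciferase signal from less NR2E3 corepressor binding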
NR2E3 ag-2: NR2E3 (human) agonism; Q9Y5X4; GST-NR2E3/biotin-RetCOR TR-FRET, 1536-well; inhibition of corepressor binding, % at 4.78 µM; actives 0.12% (n = 320,000); AID 2300;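 active = percent inhibition above the cutoff of mean plus 3 SD of all tested compounds, set per screening campaign, cut at about 20% in these data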;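 note: 0% = DMSO wells and 100% = biotin wells as full block of FRET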
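System: GST-tagged NR2E3 plus biotinylated RetCOR corepressor; Buffer or medium: pH 7.5 Tris-based buffer; Probe or stimulus: RetCOR corepressor, biotinylated, 7 nM; Doses: compound at 4.8 µM, single dose; Schedule: 5 h incubation at 4 °C; Technique: time-resolved FRET; Evaluation: percent inhibition of TR-FRET ratio; Replication: one well per compound, singlicate testing.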
697 NFkB inh: inhibitors of the PMA/ionomycin-induced NF-kB reporter in 697 B cells | AID 435022 | actives 0.33% (n = 330,000) | 697 B-cell NF-kB luciferase reporter, 16 h | inhibition, % at 4 µM; in the data active = inhibition above about 35%
miR-122 sensor: blocks miR-122 activity in Huh7 sensor cells; activation (reporter increase), % at 12.5 µM; actives 0.3% (n = 340,000); AID 602342; Huh7 miR-122 Renilla luciferase sensor, 48 h; neutral wells = 0, positive control = 100;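 active = mean replicate activation score at least 90 and every replicate individually at or above 90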;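 note: higher luciferase means less miR-122 activity so hits act as miR-122 inhibitors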
Jurkat NFkB conf: inhibitors of the PMA/ionomycin-induced NF-kB reporter in Jurkat cells, retest. shares compounds with Jurkat NFkB inh. actives 27% (n = 2,700). inhibition, % at 4 µM. Jurkat NF-kB luciferase, 16 h;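 active = inhibition reaching about 45% at 4 µM in either replicate, limit read from the data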;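 note: plate controls were PMA/ionomycin stimulated DMSO wells for no effect and unstimulated DMSO wells for full effect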
697 NFkB conf: lowers PMA/ionomycin-induced NF-kB signal in 697 B cells; AID 449746; inhibition, % at 4 µM; actives 35% (n = 2,000); shares compounds with 697 NFkB inh; 697 B-cell NF-kB luciferase, 16 h; in the data active = inhibition mostly above about 28%, no sharp cut-off; inactive = mostly below about 22%
Active calls of the source: *; nt = no result given; [ ] = another dose, or the depositor's remark.

SMILES	FGF22 binding	Jurkat NFkB inh	NR2E3 ag-1	NR2E3 ag-2	697 NFkB inh	miR-122 sensor	Jurkat NFkB conf	697 NFkB conf
CCOC(=O)c1sc(NC(=O)c2ccc(Cl)s2)cc1C	0	-195	-76	3	-113	-1	-58	nt
O=C(Nc1ccc2c(c1)OCCO2)c1ccc(Cl)cc1Cl	0	-152	-92	3	-272	-9	-96	-211
Cc1ccc(N=Cc2sc(O)c3ccccc23)cc1	nt	-197	-32	1	-257	4	14	-35
O=S(=O)(NCC[C@H]1CC[C@@H](NS(=O)(=O)c2cccc(F)c2)[C@@H](CO)O1)c1cccc(F)c1	0	nt	nt	nt	nt	nt	nt	nt
O=C(Nc1ccc(-c2nc3cc(Cl)ccc3o2)cc1)C1CCCO1 (stereo not given)	nt	-164	-131	-3	-263	0	-88	-200
COc1ccc(-c2cc3nc(C)n(N)c(=O)c3s2)cc1	nt	80*	12	0	53*	-8	83*	49*
O=C(Nc1ccc(S(=O)(=O)Nc2ccc(F)cc2)cc1)c1ccc(CN2CCOCC2)cc1	0	63*	13	-2	47*	nt	63*	19
O=C(c1cc([N+](=O)[O-])ccc1N1CCOCC1)N1CCCC1	nt	1	-7	4	4	-1	nt	nt
Nc1c2c(nc3sc4c(c13)CCCCC4)CCCCC2	0	-177	-180	-3	-260	9	-98	-204
O=C(Cc1nc(=O)c2ccccc2s1)Nc1ccccc1	nt	-208	-116	2	-318	10	-148	-256
CO[C@H]1CN(C)C(=O)c2ccc(NS(C)(=O)=O)cc2OC[C@@H](C)N(C(=O)C2CCOCC2)C[C@@H]1C	0	nt	nt	nt	nt	-7[16.7 µM]	nt	nt
CC(=O)Nc1ccc2c(c1)C(=O)N(C)[C@@H]1CC[C@@H](CC(=O)NC3CCCCC3)O[C@@H]1CO2	0	nt	nt	nt	nt	-7[16.7 µM]	nt	nt
CC(=O)Oc1ccc(-c2csc(Nc3cccc(C)n3)n2)cc1	0	-151	-123	2	-135	nt	-80	nt
O=c1c2ccccc2cnn1-c1ccc2ccccc2c1	nt	-207	-152	2	-290	-3	-123	-294
CSc1ccc(C2Nc3cccc4cccc(c34)N2)cc1	0	30	11	-2	-266	nt	nt	-71
Cc1cccc(Cn2nc(C(C)(C)C)cc2C(=O)Nc2ccc(F)cc2)c1	0	-45	17	1	-299	38	nt	-370
CC(=Nc1ccccc1)c1sc2ccccc2c1O	0	-158	-108	3	-251	-6	-17	-23
Nc1nc(Cl)nc2c1ncn2[C@H]1C[C@H](O)[C@@H](CO)O1	-1	65*	21	4	57*	-31	41	68*
CCOC(=O)[C@]12CCC=C1N(Cc1ccccc1)C(=O)[C@H](CC(=O)NCc1cccs1)C2	0	nt	5	nt	nt	nt	nt	nt
CCc1ccc(-c2nc(-c3ccncc3)no2)cc1	nt	-133	-125	2	-264	-3	nt	-210
COc1ccc(-c2noc(CCC(=O)O)n2)cc1	nt	7	-13	-3	1	nt	nt	nt
CC1=Nc2cc(C(=O)NCC3CCCO3)ccc2Sc2ccc(Br)cc21 (stereo not given)	0	52*	-14	2	-28	4	13	nt
CCN(CC)c1ccc2cc(-c3nc4ccccc4[nH]3)c(=O)oc2c1	nt	-149	-46	-1	-303	12	nt	-375
Cc1nc2c(ccc3nc(NC(=O)c4ccc5c(c4)OCCO5)sc32)s1	nt	-116	-156	6	-255	-7	nt	-223
Nc1c(C(=O)Nc2cccc(F)c2)nnn1-c1ccc2c(c1)OCCO2	0	-155	-143	0	-362	-11	-144	-487
COc1cccc(C2=NNC(=NCc3ccccc3)SC2)c1	0	-25	-50	-2	-29	nt	nt	nt

Bioassay records: PubChem, several laboratories
